# Laboratory results: PMC6880868 (Cancer cell, 2019)
# Read-outs that look alike come from different tables or passages of the source.
# Experiments:
# [1] = test system: transcriptional activity of STAT3; assay: STAT3-luciferase reporter assay; assay type: cell-based, human
# [2] = target: T1, STAT3 (Homo sapiens, UniProt P40763); assay: STAT3 protein degradation in human cells; assay type: cell-based; conditions: for effect on SD-36-induced depletion of STAT3 protein: co-treatment with SD-36; for effect on the levels of STAT3 protein: 10 μM, 3 hr MOLM-16 or 24 hr SU-DHL-1
# How it was run: (§1)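 Treated cells were lysed in cell lysis buffer, resolved by SDS-PAGE, transferred to PVDF and probed by immunoblotting.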
# Target sequence in this assay (P40763 whole entry): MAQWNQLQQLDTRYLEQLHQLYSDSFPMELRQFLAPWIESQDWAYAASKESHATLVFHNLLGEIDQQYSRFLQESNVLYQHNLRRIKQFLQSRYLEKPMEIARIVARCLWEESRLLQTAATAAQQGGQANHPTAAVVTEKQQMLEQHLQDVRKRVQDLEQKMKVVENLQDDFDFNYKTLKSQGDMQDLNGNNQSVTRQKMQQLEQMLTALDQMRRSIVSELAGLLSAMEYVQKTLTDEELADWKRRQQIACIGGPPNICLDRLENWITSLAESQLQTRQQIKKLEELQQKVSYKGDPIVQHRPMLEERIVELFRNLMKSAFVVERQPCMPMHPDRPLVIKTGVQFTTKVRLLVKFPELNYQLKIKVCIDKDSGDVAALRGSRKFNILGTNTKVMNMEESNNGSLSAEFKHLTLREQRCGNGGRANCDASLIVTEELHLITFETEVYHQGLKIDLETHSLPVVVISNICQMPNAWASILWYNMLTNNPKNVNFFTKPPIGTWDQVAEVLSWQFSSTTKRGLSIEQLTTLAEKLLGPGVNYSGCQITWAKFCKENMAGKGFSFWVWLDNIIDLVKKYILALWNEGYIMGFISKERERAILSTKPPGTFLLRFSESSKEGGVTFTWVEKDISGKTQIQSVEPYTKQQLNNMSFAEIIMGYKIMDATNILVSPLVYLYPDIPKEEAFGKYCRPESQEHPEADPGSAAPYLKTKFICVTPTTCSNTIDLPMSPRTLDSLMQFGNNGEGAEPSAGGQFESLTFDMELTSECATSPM
# [3] = test system: MOLM-16; assay: 4-day CellTiter Glo cell viability assay, MOLM-16; assay type: cell-based; conditions: Homo sapiens, MOLM16, 96 h, read-out: IC50, growth inhibition
# [4] = test system: leukemia and lymphoma cell lines; assay: 4-day CellTiter Glo cell viability assay, leukemia and lymphoma cell line panel; assay type: cell-based, human
# [5] = target: T1, STAT3; assay: Fluorescence polarization; assay type: binding
# How it was run: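 Competitive fluorescence polarisation assay. Recombinant STAT3 (25 nM) was premixed 5 min with 2.5 nM 5-FAM-labelled STAT3 SH2-domain ligand. The mix was added to serially diluted test compound and read after 1 hr at room temperature. Buffer: 50 mM NaCl, 10 mM HEPES pH 7.5, 1 mM EDTA, 0.01% Triton X-100, 2 mM DTT. IC50 came from nonlinear regression and was converted to Ki.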
# Target sequence in this assay (P40763 127-688): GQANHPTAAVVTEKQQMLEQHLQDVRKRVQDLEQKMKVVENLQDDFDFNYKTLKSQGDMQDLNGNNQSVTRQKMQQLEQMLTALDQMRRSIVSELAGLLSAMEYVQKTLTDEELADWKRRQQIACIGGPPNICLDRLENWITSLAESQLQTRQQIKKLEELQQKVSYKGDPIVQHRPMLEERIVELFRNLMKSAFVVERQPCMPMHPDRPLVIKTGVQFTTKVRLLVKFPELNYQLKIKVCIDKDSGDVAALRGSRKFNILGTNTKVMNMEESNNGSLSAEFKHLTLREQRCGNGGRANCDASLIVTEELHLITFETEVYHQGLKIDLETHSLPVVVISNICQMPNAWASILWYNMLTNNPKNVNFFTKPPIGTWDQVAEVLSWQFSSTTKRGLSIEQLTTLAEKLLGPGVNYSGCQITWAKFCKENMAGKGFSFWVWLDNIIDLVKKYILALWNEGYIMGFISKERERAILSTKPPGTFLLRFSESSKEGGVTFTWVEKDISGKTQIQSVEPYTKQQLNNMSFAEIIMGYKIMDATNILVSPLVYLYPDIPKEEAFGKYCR
# [6] = target: monomeric and dimeric STAT3 protein (Homo sapiens, UniProt P40763); assay: Native electrophoresis and immunoblotting of STAT3 monomer/dimer; assay type: cell-based; conditions: MOLM-16, 5 hr
# Sequence of monomeric and dimeric STAT3 protein (P40763 whole entry): as the sequence (P40763 whole entry) above
# [7] = test system: MOLM-16 cells; assay: RNA-seq analysis, MOLM-16; assay type: cell-based, human; conditions: MOLM-16, 24 hr
# [8] = test system: SU-DHL-1; assay: RNA-seq analysis, SU-DHL-1; assay type: cell-based, human; conditions: SU-DHL-1, 24 hr
# [9] = test system: MOLM-16 and SU-DHL-1 cell lines; assay: Cell cycle analysis by flow cytometry; assay type: cell-based, human; conditions: 1 μM, 48 hr
# How it was run: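 After treatment, cells were washed twice in cold PBS and fixed overnight in 50% ethanol. They were stained 1 hr at 4°C with PI (50 μg/ml) plus DNase-free RNase A (0.2 μg/ml), then analysed by flow cytometry.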
# [10] = target: T1, STAT3; assay: Pharmacodynamics: STAT3 protein in xenograft tumors; assay type: in vivo, NOD/SCID mice bearing human xenograft tumors; conditions: 100 mg/kg i.v.
# Target sequence in this assay (P40763 whole entry): as above
# [11] = target: T1, STAT3; assay: Bio-Layer Interferometry binding, STAT3
# How it was run: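 Recombinant human STAT3 was biotinylated and binding measured by Bio-Layer Interferometry for Kd. Selectivity was taken from Kd values against other STATs.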
# Target sequence in this assay (P40763 127-688): as the sequence (P40763 127-688) above
# [12] = target: STAT1 (Homo sapiens, UniProt P42224); assay: Bio-Layer Interferometry binding, STAT1
# Sequence of STAT1 (P42224 132-713): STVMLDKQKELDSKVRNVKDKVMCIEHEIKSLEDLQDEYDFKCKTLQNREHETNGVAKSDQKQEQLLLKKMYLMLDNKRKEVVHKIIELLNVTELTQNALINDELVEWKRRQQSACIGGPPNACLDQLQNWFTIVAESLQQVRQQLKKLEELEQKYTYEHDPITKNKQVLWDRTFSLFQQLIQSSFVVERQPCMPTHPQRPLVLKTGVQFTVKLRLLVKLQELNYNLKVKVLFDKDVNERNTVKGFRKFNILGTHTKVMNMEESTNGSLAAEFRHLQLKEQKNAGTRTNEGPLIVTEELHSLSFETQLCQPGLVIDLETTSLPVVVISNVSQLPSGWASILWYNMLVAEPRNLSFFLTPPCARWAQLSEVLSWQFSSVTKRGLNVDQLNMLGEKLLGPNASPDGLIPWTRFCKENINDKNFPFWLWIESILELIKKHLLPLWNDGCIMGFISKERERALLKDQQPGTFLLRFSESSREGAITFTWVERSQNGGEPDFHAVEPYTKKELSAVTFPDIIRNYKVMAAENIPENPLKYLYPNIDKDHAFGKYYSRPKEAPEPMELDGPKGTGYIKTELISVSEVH
# How it was run: (§2)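 Purified recombinant human STAT proteins were biotinylated, then direct binding of the test compound was measured by Bio-Layer Interferometry to give Kd.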
# [13] = target: STAT4 (Homo sapiens, UniProt Q14765); assay: Bio-Layer Interferometry binding, STAT4
# Sequence of STAT4 (Q14765 133-705): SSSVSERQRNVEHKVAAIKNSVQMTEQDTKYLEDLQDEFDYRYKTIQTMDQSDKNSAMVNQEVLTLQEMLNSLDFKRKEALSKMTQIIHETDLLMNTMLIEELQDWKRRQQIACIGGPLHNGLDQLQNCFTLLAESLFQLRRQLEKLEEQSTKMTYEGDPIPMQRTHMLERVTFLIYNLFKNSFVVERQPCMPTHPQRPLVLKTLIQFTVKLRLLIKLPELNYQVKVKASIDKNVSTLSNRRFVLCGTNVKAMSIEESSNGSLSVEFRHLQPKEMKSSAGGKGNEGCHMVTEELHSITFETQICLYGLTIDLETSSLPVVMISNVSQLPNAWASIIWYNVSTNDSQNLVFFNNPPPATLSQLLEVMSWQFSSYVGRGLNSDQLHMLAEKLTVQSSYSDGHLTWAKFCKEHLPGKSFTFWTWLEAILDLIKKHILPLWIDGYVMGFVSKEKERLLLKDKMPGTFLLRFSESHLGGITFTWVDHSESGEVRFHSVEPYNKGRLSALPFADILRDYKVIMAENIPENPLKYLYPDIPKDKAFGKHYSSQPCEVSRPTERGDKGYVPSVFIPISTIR
# How it was run: as §2
# [14] = test system: ~5500 proteins quantified in each cell line; assay: Multiplexed quantitative proteomics in cell lines; assay type: cell-based, human; conditions: 10 μM, 2.5 hr, three cell lines, p≤0.05
# How it was run: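 Cells were exposed to test compound, then analysed by multiplexed quantitative proteomics. Significance was assessed by Student's t-test.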
# [15] = target: DNA binding activity of STAT3 (Homo sapiens, UniProt P40763); assay: STAT3 DNA binding activity assay on nuclear extracts; assay type: cell-based; conditions: 10 μM, 8 hr, MOLM-16 and SU-DHL-1
# Sequence of DNA binding activity of STAT3 (P40763 whole entry): as the sequence (P40763 whole entry) above
# How it was run: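 Nuclear extraction: cells were swelled 15 min on ice in hypotonic HEPES pH 7.9/10 mM KCl buffer with DTT and phosphatase/protease inhibitors. NP-40 was added (0.5% final), and nuclei were extracted 15 min at 4°C in 0.4 M NaCl HEPES buffer, then cleared at 5,000 × g. ELISA: 5 μg extract was bound 1 hr at room temperature in TransAM STAT ELISA wells. Wells then received STAT antibody (1:1000, 1 hr), HRP secondary (1 hr) and colour development.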
# [16] = test system: c-Myc; STAT3 Y705 phosphorylation; assay: Immunoblotting of c-Myc and pSTAT3; assay type: cell-based, human; conditions: concentrations as high as 10 μM
# How it was run: as §1
# [17] = test system: MOLM-16 tumors; assay: MOLM-16 xenograft efficacy; assay type: in vivo, NOD/SCID female mice; conditions: 100 mg/kg twice weekly for 4 weeks
# How it was run: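 NOD/SCID female mice were injected subcutaneously in 5 mg/ml Matrigel with MOLM-16 (3 × 10^6), SU-DHL-1 (1 × 10^7) or SUP-M2 (1 × 10^7) cells. At about 150 mm3, mice were size-matched and randomised. Test compound or vehicle (10% PEG400 + 90% PBS) was given on the indicated schedules. Tumours were measured 2–3 times weekly, with volume = length×width²/2. TGI was calculated from group medians.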
# [18] = Homo sapiens, MOLM16, 24 h, read-out: IC50, transcriptional activity of STAT3
# [19] = Homo sapiens, read-out: IC50, inhibition of transcriptional activity of STAT3
compound,measurement,setting,value
"Nc1cccc2c1CN(C1CCC(=O)NC1=O)C2=O (centres unmarked) [lenalidomide, reference compound]",effect on STAT3 transcriptional activity,"[1]; MOLM-16 STAT3 reporter, 24 hr",no significant effect
same,effect on SD-36-induced depletion of STAT3 protein,[2],blocked
same,IC50,[3],~4000 nM
same,IC50,"[4]; Homo sapiens, read-out: IC50, proliferation",> 10000 nM
"NC(=O)CC[C@H](NC(=O)[C@@H]1CCC2CCCC[C@H](NC(=O)c3cc4cc(OP(=O)(O)O)ccc4[nH]3)C(=O)N21)C(=O)NCc1ccccc1 (stereo partly drawn) [compound 2, 2-((3S,6S)-3-((S)-5-Amino-1-(benzylamino)-1,5-dioxopentan-2-ylcarbamoyl)-5-oxodecahydropyrrolo[1,2-a]azocin-6-ylcarbamoyl)-1H-indol-5-yl dihydrogen phosphate]",Ki,[5],39 nM
same,suppressing STAT3 activity in cells,[1]; cells,ineffective
"CN1C(=O)CCC(N2Cc3c(C#CCCCCCC(=O)N4CC[C@H]5CC[C@@H](C(=O)N[C@@H](CCC(N)=O)C(=O)NC(c6ccccc6)c6ccccc6)N5C(=O)[C@@H](NC(=O)c5cc6cc(C(F)(F)P(=O)(O)O)ccc6[nH]5)C4)cccc3C2=O)C1=O (stereo partly drawn) [SD-36Me, ((2-(((5S,8S,10aR)-8-(((S)-5-amino-1-(benzhydrylamino)-1,5-dioxopentan-2-yl)carbamoyl)-3-(8-(2-(1-methyl-2,6-dioxopipehdin-3-yl)-1-oxoisoindolin-4-yl)oct-7-ynoyl)-6-oxodecahydropyrrolo[1,2-a][1,5]diazocin-5-yl)carbamoyl)-1H-indol-5-yl)difluoromethyl)phosphonic acid]",IC50,"[1]; read-out: IC50, transcriptional activity of STAT3, MOLM-16 STAT3-dependent luciferase reporter cell line, 24 hr",~10000 nM
same,effect on the levels of STAT3 protein,[2],no significant effect
same,concentration diminishing STAT3 dimers,[6],~ 10 μM
same,"genes up- or down-regulated ≥2-fold (p≤0.05), total",[7],13 genes
same,"genes differentially regulated (≥2-fold, p≤0.05)",[8],28 genes
same,cell cycle effect,[9],modest G1 arrest
same,effect on protein levels of STAT3 in MOLM-16 tumors,[10],no significant effect
"CC(=O)N1CC[C@H]2CC[C@@H](C(=O)N[C@@H](CCC(N)=O)C(=O)NC(c3ccccc3)c3ccccc3)N2C(=O)[C@@H](NC(=O)c2cc3cc(C(F)(F)P(=O)(O)O)ccc3[nH]2)C1 [SI-109, ((2-(((5S,8S,10aR)-3-acetyl-8-(((S)-5-amino-1-(benzhydrylamino)-1,5-dioxopentan-2-yl)carbamoyl)-6-oxodecahydropyrrolo[1,2-a][1,5]diazocin-5-yl)carbamoyl)-1H-indol-5-yl)difluoromethyl)phosphonic acid]",Ki,[5],9 nM
same,IC50,[1]; [18],~10000 nM
same,IC50,[1]; [19],~3000 nM
same,effect on the levels of STAT3 protein,[2],no significant effect
same,Kd,[11],~50 nM
same,binding selectivity for STAT3 over STAT1 and STAT4,[11]; BLI Kd,~ 20 fold
same,Kd,[12],1000 to 2000 nM
same,Kd,[13],1000 to 2000 nM
same,proteome-wide selectivity,[14],no measurable effect
same,concentration diminishing STAT3 dimers,[6],~ 10 μM
same,DNA binding activity of STAT3,[15],only modestly reduces
same,IC50,[3],~3000 nM
same,cell lines with moderate growth-inhibitory activity,[4]; 18 leukemia and lymphoma cell lines,1 of these 18
same,growth-inhibitory activity in a large number of human cancer cell lines,[4]; initial testing,no appreciable growth-inhibitory activity
same,inhibition of STAT3 Y705 phosphorylation and suppression of c-Myc expression,[16],ineffective
same,effect on protein levels of STAT3 in MOLM-16 tumors,[10],no significant effect
same,effect on the growth of MOLM-16 tumors,[17],no effect
"NS(=O)(=O)OC[C@@H]1C[C@@H](n2ccc3c(N[C@H]4CCc5ccccc54)ncnc32)C[C@@H]1O [MLN4924, reference compound]",effect on SD-36-induced depletion of STAT3 protein,[2],blocked
"NC(=O)CC[C@H](NC(=O)[C@@H]1CCC2CCCC[C@H](NC(=O)c3cc4cc(C(F)(F)P(=O)(O)O)ccc4[nH]3)C(=O)N21)C(=O)NCc1ccccc1 (stereo partly drawn) [compound 3, (2-((3S,6S)-3-((S)-5-Amino-1-(benzylamino)-1,5-dioxopentan-2-ylcarbamoyl)-5-oxodecahydropyrrolo[1,2-a]azocin-6-ylcarbamoyl)-1H-indol-5-yl)difluoromethylphosphonic acid]",Ki,[5],7 nM
same,binding potency relative to compound 2,[5]; Ki ratio,5 times
"CC(C)C[C@H](NC(=O)[C@H](CCc1ccccc1)NC(=O)CN1CCOCC1)C(=O)N[C@@H](Cc1ccccc1)C(=O)N[C@@H](CC(C)C)C(=O)[C@@]1(C)CO1 [carfilzomib, reference compound]",effect on SD-36-induced depletion of STAT3 protein,[2],blocked
"CN1CC[C@H]2CC[C@@H](C(=O)N[C@@H](CCC(N)=O)C(=O)NCc3ccccc3)N2C(=O)[C@@H](NC(=O)c2cc3cc(C(F)(F)P(=O)(O)O)ccc3[nH]2)C1 [SI-108, ((2-(((5S,8S,10aR)-8-(((S)-5-amino-1-(benzylamino)-1,5-dioxopentan-2-yl)carbamoyl)-3-methyl-6-oxodecahydropyrrolo[1,2-a][1,5]diazocin-5-yl)carbamoyl)-1H-indol-5-yl)difluoromethyl)phosphonic acid]",Ki,[5],11 nM
same,IC50,[1]; [18],~10000 nM
same,IC50,[1]; [19],~3000 nM
same,effect on SD-36-induced depletion of STAT3 protein,[2],blocked
